Results on one compound are retold here after ChEMBL document CHEMBL1157184, “Hymenoic acid, a novel specific inhibitor of human DNA polymerase lambda from a fungus of Hymenochaetaceae sp” (Bioorg Med Chem, 2008).

The species named for one assay is Bos taurus. As to the kind of experiment: Inhibition of bovine deoxyribonuclease 1 at 200 uM. The procedure, abridged: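 Each enzyme (0.05 U) was incubated with 200 μM compound. Activity was expressed as a percentage of the activity without compound (100%). Means ± SEM of four independent experiments.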
For the next assay, the system named is Oryza sativa. In words: Inhibition of rice DNA polymerase lambda at 200 uM. An outline of the steps:
(§1)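 Compound dissolved in DMSO and sonicated 30 s, then held with each polymerase (final 0.05 U) in 50 mM Tris-HCl pH 7.5, 1 mM DTT, 50% glycerol, 0.1 mM EDTA at 0 °C for 10 min. Reaction with poly(dA)/oligo(dT)12-18 and dTTP ran 60 min at 37 °C (Taq at 74 °C). Activity relative to no-compound control; means ± SEM, four independent experiments.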

The next assay concerns Oncorhynchus masou. In words: Inhibition of fish DNA polymerase delta at 200 uM. An outline of the steps: as §1
Assay [1] deals with T1, DNA polymerase eta (Homo sapiens) (UniProt Q9Y253).
T1 sequence (whole entry): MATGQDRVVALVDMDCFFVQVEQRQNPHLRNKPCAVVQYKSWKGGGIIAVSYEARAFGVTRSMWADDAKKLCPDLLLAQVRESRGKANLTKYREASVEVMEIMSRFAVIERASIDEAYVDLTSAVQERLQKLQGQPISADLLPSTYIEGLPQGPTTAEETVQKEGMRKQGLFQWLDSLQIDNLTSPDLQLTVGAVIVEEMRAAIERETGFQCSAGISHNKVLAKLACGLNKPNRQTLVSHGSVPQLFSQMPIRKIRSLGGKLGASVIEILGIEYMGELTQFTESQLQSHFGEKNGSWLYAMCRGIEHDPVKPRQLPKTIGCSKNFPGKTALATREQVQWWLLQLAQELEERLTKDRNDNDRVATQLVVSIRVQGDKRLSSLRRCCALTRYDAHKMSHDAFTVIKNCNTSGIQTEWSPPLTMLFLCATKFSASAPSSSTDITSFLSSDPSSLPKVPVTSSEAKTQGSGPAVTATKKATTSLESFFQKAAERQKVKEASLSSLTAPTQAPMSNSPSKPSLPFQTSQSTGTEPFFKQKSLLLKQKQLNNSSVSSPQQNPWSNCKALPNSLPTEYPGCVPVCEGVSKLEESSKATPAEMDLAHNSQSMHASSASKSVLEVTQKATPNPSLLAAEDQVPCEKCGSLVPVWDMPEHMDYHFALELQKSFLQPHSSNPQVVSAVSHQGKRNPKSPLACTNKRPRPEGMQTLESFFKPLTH
As to the kind of experiment: Inhibition of human DNA polymerase eta at 200 uM. The procedure, abridged:
as §1

For assay [2], the target named is T2, DNA polymerase alpha catalytic subunit (Drosophila melanogaster) (UniProt P26019).
T2 sequence (whole entry): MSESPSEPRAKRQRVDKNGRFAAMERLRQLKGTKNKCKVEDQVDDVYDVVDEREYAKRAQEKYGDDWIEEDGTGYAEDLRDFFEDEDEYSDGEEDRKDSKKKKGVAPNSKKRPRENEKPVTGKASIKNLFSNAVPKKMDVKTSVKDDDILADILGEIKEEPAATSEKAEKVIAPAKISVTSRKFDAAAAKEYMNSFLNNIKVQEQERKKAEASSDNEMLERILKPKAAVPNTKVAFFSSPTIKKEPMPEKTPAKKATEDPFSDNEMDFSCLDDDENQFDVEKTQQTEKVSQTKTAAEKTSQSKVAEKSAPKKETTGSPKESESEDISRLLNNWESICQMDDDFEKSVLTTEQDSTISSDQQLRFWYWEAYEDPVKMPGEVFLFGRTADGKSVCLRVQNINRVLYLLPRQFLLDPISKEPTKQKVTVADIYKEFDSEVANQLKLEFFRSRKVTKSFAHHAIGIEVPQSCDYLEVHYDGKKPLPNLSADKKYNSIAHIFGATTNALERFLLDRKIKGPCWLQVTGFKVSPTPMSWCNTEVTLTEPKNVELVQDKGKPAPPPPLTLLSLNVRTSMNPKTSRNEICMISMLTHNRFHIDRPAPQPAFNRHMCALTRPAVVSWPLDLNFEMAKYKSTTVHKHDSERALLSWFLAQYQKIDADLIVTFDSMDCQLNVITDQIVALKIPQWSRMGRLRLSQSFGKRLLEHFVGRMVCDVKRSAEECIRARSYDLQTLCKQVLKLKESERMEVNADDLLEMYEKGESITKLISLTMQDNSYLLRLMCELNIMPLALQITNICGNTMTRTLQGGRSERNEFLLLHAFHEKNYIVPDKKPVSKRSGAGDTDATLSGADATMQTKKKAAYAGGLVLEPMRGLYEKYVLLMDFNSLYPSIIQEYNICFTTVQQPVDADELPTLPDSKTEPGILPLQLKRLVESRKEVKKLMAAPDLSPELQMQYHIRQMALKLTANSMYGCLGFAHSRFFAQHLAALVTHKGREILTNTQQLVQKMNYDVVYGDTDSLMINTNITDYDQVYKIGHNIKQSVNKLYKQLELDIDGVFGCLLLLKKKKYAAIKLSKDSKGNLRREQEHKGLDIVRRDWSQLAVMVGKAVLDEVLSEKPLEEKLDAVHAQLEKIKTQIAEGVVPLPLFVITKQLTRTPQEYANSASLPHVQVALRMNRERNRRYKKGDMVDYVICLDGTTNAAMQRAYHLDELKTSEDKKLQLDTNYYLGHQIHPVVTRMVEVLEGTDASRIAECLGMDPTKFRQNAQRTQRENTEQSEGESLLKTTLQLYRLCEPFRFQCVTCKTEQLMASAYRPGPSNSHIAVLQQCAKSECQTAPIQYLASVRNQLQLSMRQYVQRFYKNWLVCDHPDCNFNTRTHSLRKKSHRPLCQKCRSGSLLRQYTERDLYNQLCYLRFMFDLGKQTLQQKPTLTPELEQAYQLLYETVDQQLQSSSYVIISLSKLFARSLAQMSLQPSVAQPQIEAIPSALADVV
In words: Inhibition of fruit fly DNA polymerase alpha at 200 uM. An outline of the steps: as §1

For a further assay, the species on record is Homo sapiens. In words: Inhibition of human DNA polymerase epsilon at 200 uM. An outline of the steps:
as §1

For the next assay, the system named is Drosophila melanogaster. As to the kind of experiment: Inhibition of fruit fly DNA polymerase beta at 200 uM. The procedure, abridged: as §1

The source made the active and inactive calls. The calls are words filed in the database; no cut-off is given here.

`C/C(=C\CC[C@H](C)C(=O)O)[C@H]1CC[C@H](C(=O)O)CC1`: the outcome (in the assay listed under Bos taurus; in the assay on Oncorhynchus masou; in assay [1]; in assay [2]; in the assay filed under Homo sapiens; with Drosophila melanogaster) was inactive. For the same compound, in the assay with Oryza sativa, the outcome was Active.
